Published values gathered from unrelated publications.
Protocols differ between the studies behind these lines.
Ephx2: Bifunctional epoxide hydrolase 2 (Ephx2, Rattus norvegicus, UniProt P80299)
PDE3A: cGMP-inhibited 3',5'-cyclic phosphodiesterase 3A (PDE3A, Homo sapiens, UniProt Q14432)
LRRK2: Leucine-rich repeat serine/threonine-protein kinase 2 (LRRK2, Homo sapiens, UniProt Q5S007)
MAPK14: Mitogen-activated protein kinase 14 (MAPK14, Homo sapiens, UniProt Q16539)
HTR1A: 5-hydroxytryptamine receptor 1A (HTR1A, Homo sapiens, UniProt P08908)

CC(O)C(C)C(=O)N1CCC(NC(=O)Nc2ccc(OC(F)(F)F)c(F)c2)CC1 (stereo not drawn)  IC50 (Ephx2; enzyme activity, inhibitor): 0.0043 µM
COCCOCOc1ccc(C(=O)/C=C/c2ccc(C(=O)O)cc2)cc1C12CC3CC(CC(C3)C1)C2  IC50 (Inhibitor of nuclear factor kappa-B kinase subunit beta (IKBKB, Homo sapiens, UniProt O14920); enzyme activity, inhibitor, TR-FRET): 16.7 µM
Cc1nn2c(-c3c(C)nn(C)c3-c3ccc(C(F)(F)F)cc3)nc(CO)c2c(=O)[nH]1  IC50 (PDE3A; enzyme activity, inhibitor): 11.8 µM
CN1CCN(c2ccc(Nc3ncc4cc(C#N)c(=O)n(C5CCCC5)c4n3)cc2)CC1  IC50 (Casein kinase I isoform epsilon (CSNK1E, Homo sapiens, UniProt P49674); enzyme activity, inhibitor): 5.49 µM
CCC(C)(O)C(=O)N1CCC(NC(=O)Nc2ccc(OC(F)(F)F)c(F)c2)CC1 (stereo not drawn)  IC50 (Ephx2; enzyme activity, inhibitor): 0.0106 µM
N#C/C(=C\c1ccc(O)c(O)c1)C(=O)OC/C=C/c1ccccc1  IC50 (LRRK2; enzyme activity, inhibitor, radiometric): 0.619 µM
Cn1c(=O)c([N+](=O)[O-])c(Cl)c2ccccc21  IC50 (Adenylate cyclase type 1 (Homo sapiens, UniProt Q08828); cAMP): 0.3 µM
Cc1cnc(-c2ccc(-c3ccc(NC(=O)Nc4c(F)cc(F)cc4F)cc3F)c3c2C(=O)NC3)[nH]1  IC50 (LRRK2; enzyme activity, inhibitor): 0.0134 µM
CCN1CCN(c2c(Cl)cccc2NC(=O)c2ccc(Br)o2)CC1  IC50 (MAPK14; enzyme activity, inhibitor): > 20 µM
COc1ccc2c(Oc3ccc4c(C(=O)Nc5ccccc5N)cccc4c3)ccnc2c1  IC50 (MAPK14; enzyme activity, inhibitor): > 0.5 µM
Cc1nccc2c1c(=O)n(C)c1cc(OC[C@@H](N)CC(C)C)c(C#N)cc21  IC50 (Alpha-2C adrenergic receptor (ADRA2C, Homo sapiens, UniProt P18825); cell-free assay): > 30 µM
COc1cc(C[C@H]2C(=O)OC[C@@H]2Cc2ccc(OC)c(OC)c2)ccc1O  IC50 (PDE3A; enzyme activity, inhibitor): > 20 µM
CC(C)(C)n1nc(-c2cnc3cc(OC4CC4)ccc3c2)c(C(N)=O)c1N  IC50 (Death-associated protein kinase 3 (DAPK3, Homo sapiens, UniProt O43293); cell-free assay): > 10 µM
CN(CCCCNC(=O)c1cc2ccccc2[nH]1)[C@@H]1Cc2cccc3[nH]c(=O)n(c23)C1  IC50 (HTR1A; ligand displacement, radioligand): 0.137 µM
CN(C)CCC=C1c2ccccc2CCc2ccccc21  IC50 (Estrogen receptor (ESR1, Homo sapiens, UniProt P03372); reporter gene, antagonist): 25.4 µM
CC1=CC[C@@H](C(C)(C)O)CC1  IC50 (Urease subunit beta (ureB, Helicobacter pylori, UniProt P69996); enzyme activity in cells, inhibitor, absorbance): 9.35 µM
CC(C)(C)n1nc(-c2ccc3nc(OC4CC4)ccc3c2)c(C(N)=O)c1N  IC50 (MAPK14; cell-free assay): > 10 µM
O=c1ccc2cc(O)c(O)cc2o1  IC50 (Leucine-rich repeat serine/threonine-protein kinase 2 (LRRK2, Homo sapiens, UniProt Q5S007, G2019S); enzyme activity, inhibitor, radiometric): 0.358 µM
N#Cc1ccc(COc2cccc(C3CCN(Cc4nc5ccc(C(=O)O)cc5n4C[C@@H]4CCO4)CC3)n2)c(F)c1  IC50 (PDE3A; enzyme activity, inhibitor): 2.3 µM
O=C(/C=C/c1ccc(O)c(O)c1)O[C@H](Cc1ccc(O)c(O)c1)C(=O)O  IC50 (LRRK2; enzyme activity, inhibitor, radiometric): 1.87 µM
CC1Cc2ccccc2N1C(=O)NCCCCN(C)[C@@H]1Cc2cccc3[nH]c(=O)n(c23)C1 (mixture of isomers)  IC50 (HTR1A; ligand displacement, radioligand): 0.0256 µM
